# From PubChem
# T cruzi repl: T. cruzi replication inhibition; inhibition, % (no concentration beside the values); 300,000 tested, 1.4% active; T. cruzi beta-gal in NIH3T3, luminescence, 90 h;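 active means mean inhibition across valid replicates above about 55%, limit read from the data; inconclusive means mean below that limit but half or more replicates reach it; inactive means mean below it, under half of replicates reach it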;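 further: signal also drops with host cell toxicity which is not excluded here; 0% = plate median of DMSO wells and 100% = zero luminescence signal; higher percent means less beta-gal luminescence so fewer parasites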
#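 Material: NIH/3T3 host cells with β-galactosidase reporter T. cruzi; Input: 5,000 host fibroblasts per well; Medium: DMEM, 2% fetal bovine serum; Compound: 50 nL DMSO compound solution per well; Schedule: 3 h host attachment, then at least 90 h co-culture; Detection: luminescent β-galactosidase signal after 60 min lysis.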
# AI-2 QS modul: modulates the Vibrio harveyi AI-2 quorum sensing system; activity change, % at 7.5 µM; 300,000 tested, 0.4% active; Vibrio harveyi JMH597 AI-2 luminescence/OD600 ratio, 9 h; active compounds read low; strain lacks LuxN and CqsS sensors; 0 = neutral-control median; in the data active means activity change below about -75%, passing the limit was not always enough; inconclusive means no clear call, values can overlap the other calls;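 further: luminescence divided by OD600 gain over 9 h not by final OD600 alone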
# HDAC3 inh: blocks human histone deacetylase 3. O15379. recombinant HDAC3, fluorogenic peptide/trypsin coupled, fluorescence. inhibition, % at 8.3 µM. AID 2718. 320,000 tested, 0.15% active; in the data active means inhibition above about 26%, passing the limit was not always enough; inconclusive means no clear call, values can overlap the other calls
# Target sequence (O15379 whole entry, looked up): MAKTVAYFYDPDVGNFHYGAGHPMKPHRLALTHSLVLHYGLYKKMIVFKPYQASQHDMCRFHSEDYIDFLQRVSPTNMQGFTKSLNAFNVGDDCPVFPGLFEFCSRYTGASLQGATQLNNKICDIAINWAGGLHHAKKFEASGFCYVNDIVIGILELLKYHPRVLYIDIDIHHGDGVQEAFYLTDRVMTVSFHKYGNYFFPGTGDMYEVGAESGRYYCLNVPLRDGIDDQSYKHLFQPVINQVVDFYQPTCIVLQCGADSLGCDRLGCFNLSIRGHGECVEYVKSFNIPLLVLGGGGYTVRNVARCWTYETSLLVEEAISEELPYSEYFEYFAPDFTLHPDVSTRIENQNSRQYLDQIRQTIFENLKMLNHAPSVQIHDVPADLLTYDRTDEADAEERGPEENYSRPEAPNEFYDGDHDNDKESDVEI
# Efflux pump inh: blocks antifungal efflux pumps in multiplex yeast assay | 330,000 tested, 0.44% active | S. cerevisiae Candida pump triplex, Nile Red efflux | inhibition, % at 10 µM;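 active means plate passing quality check with inhibition over a set limit, or well fluorescence over plate mean plus 4 SD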;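 further: Nile Red retained in pooled yeast measured as flow cytometry median fluorescence; 0% = buffer negative control and 100% = Enniatin B positive control; higher means more Nile Red kept so more efflux inhibition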
# PolyA inh: yeast polyadenylation inhibition. activity score, % at 12 µM. S. cerevisiae SKY197-pL101 polyadenylation reporter, beta-gal luminescence; efflux-impaired pdr1/pdr3 knockout yeast; score 100 = 6 SD above DMSO. 300,000 tested, 0.02% active;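 active means lowest replicate activity score at least 50, where 100 means six control SD above control mean; inconclusive means lowest score under 50 but half or more replicates reach 50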;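 further: yeast exposed to compound for 9 h at 30 °C; higher score means more reporter readthrough which indicates perturbed polyadenylation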
# Yeast cmpd fluor: flagged as fluorescent in efflux inhibitor counter-screen | shares compounds with Efflux pump inh | S. cerevisiae AD/pABC3, compound fluorescence, flow cytometry | fluorescence ratio to DMSO, % at 10 µM | 1,700 tested, 4% active;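 active means fluorescence ratio to DMSO above its plate's cutoff, the plate mean ratio plus 5 SD, cut at about 210% in these data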;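 further: unstained yeast with no Nile Red so the signal is compound autofluorescence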
# Mdr1 pump inh: blocks the Candida albicans Mdr1 efflux pump in yeast; shares compounds with Efflux pump inh; 1,700 tested, 1% active; S. cerevisiae AD/CaMDR1, Nile Red efflux, flow cytometry; AID 588518; inhibition, % at 10 µM; in the data active means inhibition above about 26%;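 further: 0% = DMSO vehicle and 100% = reference inhibitor; higher means more Nile Red retained so more efflux inhibition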
# CaCdr2 efflux inh: blocks the Candida albicans Cdr2 efflux pump in yeast. shares compounds with Efflux pump inh. S. cerevisiae AD/CaCDR2, Nile Red retention, flow cytometry. Nile Red retention ratio vs DMSO, % at 10 µM. 1,700 tested, 4% active; in the data active means Nile Red retention ratio vs DMSO above about 190%;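 further: higher ratio means more blocking of Cdr2 efflux of the dye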
# CaCdr1 efflux inh: Candida Cdr1 efflux pump inhibition | shares compounds with Efflux pump inh | S. cerevisiae AD/CaCDR1, Nile Red efflux, flow cytometry | inhibition, % at 10 µM | 1,700 tested, 1% active | AID 588522;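 active means inhibition above the screen-wide mean plus twice its standard deviation, cut at about 32% in these data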
# Numbers without * were called inactive; ? = inconclusive; . = no result given; + = active, no number. Sampled rows, rich in hits. Any-hit rate of the full collection: about 2.2%.
SMILES,T cruzi repl,AI-2 QS modul,HDAC3 inh,Efflux pump inh,PolyA inh,Yeast cmpd fluor,Mdr1 pump inh,CaCdr2 efflux inh,CaCdr1 efflux inh
Cc1ccccc1OCC(=O)Nc1ccc(C(=O)Nc2ccccc2C(=O)O)cc1,3,10,0,-6,2,.,.,.,.
Cc1ccc(C(=O)Nc2ccc(Nc3ccccc3)cc2)c(Cl)c1,6,4,-3,0,3,.,.,.,.
O=C(CCn1c(=O)c2ccccc2n(Cc2cccc([N+](=O)[O-])c2)c1=O)N1CCc2ccccc2C1,6,12,2,13*,-1,109,0,117,0
Cc1nnc(SCc2ccc([N+](=O)[O-])cc2)o1,3,2,11,1.0*,-4,110,0,106,0
CC(C)CCNC(=O)C1CC(c2ccccc2C(F)(F)F)=NO1 (configuration not stated),-22,-1,5,0,22,.,.,.,.
CC(=O)Nc1c2c3c(cccc3n(C)c1=O)C(=O)c1ccccc1-2,1,11,-2,0,11,.,.,.,.
O=C(CSc1nc(O)c(Cc2ccccc2)c(=O)[nH]1)Nc1ccccc1,-7,24,-2,0,-7,.,.,.,.
O=C1/C(=C\c2cc([N+](=O)[O-])ccc2O)SC(=S)N1Cc1ccc(Cl)cc1,-1,43,0,0.7*,-33,507*,1,232*,1
CCN1/C(=C/c2ccc3cc(C)ccc3[n+]2CC)Sc2ccccc21,53,?,19,3.0*,.,.,5,143,2
CCCCCC(=O)N/N=C(\C)c1ccc(Cl)cc1,0,10,-1,9.8*,11,111,0,97,0
COc1ccc(Nc2nnc(Cc3ccccc3)c(=O)[nH]2)c(OC)c1,-12,26,-2,0.5*,24,100,0,104,0
Cc1ccc(-n2nc3c(=O)n(CC(=O)NCCc4ccccc4C)nc(C)c3c2C)cc1,2,14,-4,4.2*,-12,106,0,102,0
CCOC(=O)c1ccc(-c2cc(C)no2)[nH]1,7,26,0,6.5*,1,106,0,107,0
CCCC(=O)N1CCN(c2ccc(NC(=O)c3ccc([N+](=O)[O-])o3)cc2)CC1,38,44,.,.,-8,.,.,.,.
CC1=C(C(=O)Nc2ccccc2)C(c2cccc([N+](=O)[O-])c2)Nc2nc3ccccc3n21 (configuration not stated),1,10,3,1.4*,2,109,0,109,0
CC(C)=CCC[C@](C)(O[C@@H]1O[C@H](CO[C@@H]2O[C@H](CO)[C@@H](O)[C@H](O)[C@H]2O)[C@@H](O)[C@H](O)[C@H]1O)C1CC[C@]2(C)C1C(=O)CC1[C@@]3(C)CC[C@H](O[C@H]4O[C@@H](CO)[C@H](O)[C@@H](O)[C@@H]4O)C(C)(C)C3CC[C@]12C (some centres not stated),.,.,-2,0,.,.,.,.,.
O=C(CN1CCCc2ccccc21)N/N=C/c1c(O)ccc2ccccc12,15,10,-2,13*,4,94,0,106,0
O=C(CCc1ccccc1)NNC(=O)C1CCCCC1,-2,25,0,0,-5,.,.,.,.
Cn1ccc(NC(=O)c2ccc(Cl)cc2)n1,.,.,0,151*,.,106,0,100,0
COc1ccc(OC)c2c1C(=O)C(Cl)=C(Cl)C2=O,11,22,-6,1.5*,-56,123,1,246*,1
O=C(Nc1ccc2c(c1)CCC2)c1ccccc1,1,13,-7,0,7,.,.,.,.
NC1=NC[C@H](Cc2ccc(O)cc2)N1CCCCC1CCCCC1,60*,22,8,1,0,98,0,+,0
N#Cc1ccc(OCCN2CCc3ccccc3C2)cc1,2,21,.,0,12,.,.,.,.
Cc1ccccc1C(=O)Nc1ccnn1C1CCN(C(=O)c2cnsn2)CC1,6,14,-1,0,12,.,.,.,.
Cc1nn(-c2nc3ccccc3n2Cc2ccccc2)c2c1C(=O)CC(C)(C)C2,.,29,5,0,.,.,.,.,.
SMILES,T cruzi repl,AI-2 QS modul,HDAC3 inh,Efflux pump inh,PolyA inh,Yeast cmpd fluor,Mdr1 pump inh,CaCdr2 efflux inh,CaCdr1 efflux inh
Cc1ccc(C)c(Cn2nnc3c(=O)[nH]c(C4CCN(S(=O)(=O)c5ccc(S(=O)(=O)NC6CC6)cc5)CC4)nc32)c1,8,28,-2,3.1*,7,99,0,105,0
O=C(CCC1CCCCC1)NNC(=O)NC12CC3CC(CC(C3)C1)C2,0,21,3,0.7*,10,98,0,87,0
CCc1nnc(NS(=O)(=O)c2ccc(NC(=S)NC(=O)/C=C/c3ccccc3)cc2)s1,-1,40,11,5.8*,-19,113,0,123,0
Cc1ccc(C(=O)COc2ccccc2-c2ccccc2)cc1C,2,5,1,13*,17,100,0,91,1
Nn1cnc2scc(-c3ccc(Cl)cc3)c2c1=O,-15,1,5,0,-3,.,.,.,.
COCCNC(=O)c1sc2ncn(CC(=O)N3CCCCC3)c(=O)c2c1C,-15,21,6,1.8*,13,106,0,106,0
CN1/C(=C\C(=O)C(F)F)C(C)(C)c2ccccc21,-8,-13,2,0,-4,.,.,.,.
COCCn1c(SCc2ccc(F)cc2)nc2ccccc2c1=O,34,21,10,-1,-35,.,.,.,.
